Consider two molecules from ChEMBL document CHEMBL4359864, “The synthesis and in vitro biological evaluation of novel fluorinated tetrahydrobenzo[j]phenanthridine-7,12-diones against Mycobacterium tuberculosis” (Eur J Med Chem, 2019).

Values after ≈ are worked out from the molar mass of the structure shown. Active and inactive are the calls of the source.

The subject of data set [1] is Mycobacterium tuberculosis. Briefly: Antibacterial activity against Mycobacterium tuberculosis H37Ra ATCC 25177 incubated for 7 days by resazurin dye based fluorimetric assay. The format is functional, organism-based. As to conditions: H37Ra ATCC 25177, 168 h. A digest of the protocol:
(§1)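 Resazurin microtiter assay: compounds from 10 mM DMSO stock, twofold serial dilutions from 64 µM final in growth medium, in triplicate. Inoculum from frozen glycerol stocks. Exposure 24 h, or 7 days for Mtb H37Ra (7H9 + 0.5% glycerol + 10% OADC). Then 0.01% resazurin was added and plates were incubated at 37°C until pink. Fluorescence read at ex 550/em 590 nm; mean of triplicates.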

Data set [2] deals with T1, UGT (Homo sapiens, UniProt O60656+O75310+O75795+P06133+P0DTE4+P0DTE5+P16662+P19224+P22309+P22310+P35503+P35504+P36537+P54855+Q6UWM9+Q9BY64+Q9HAW7+Q9HAW8+Q9HAW9). Briefly: Microsomal stability in human liver microsomes assessed as UGT-mediated metabolism by measuring compound remaining at 5 uM and measured for 30 mins in presence of UDPGA by UPLC-MS/MS analysis (reference value: 100%). It counts as ADME. To be noted: read-out: Stability. A digest of the protocol: (§2)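 Compound at 5 µM with 0.5 mg/mL liver microsomes in PBS. Phase I was started with 1 mM NADPH; phase II used 2 mM UDPGA. Diclofenac served as reference. Samples taken at 0, 15, 30 and 60 min were quenched in ice-cold acetonitrile, centrifuged at 4°C and analysed by LC-MS. Mean of at least two replicates ± SD.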

The next data set deals with Enterococcus faecium. Briefly: Antibacterial activity against Enterococcus faecium ATCC 19434 incubated for 24 hrs by resazurin dye based fluorimetric assay. It counts as functional, organism-based. As to conditions: ATCC 19434, 24 h. The procedure, abridged: as §1
Data set [3] relates to Mycobacterium tuberculosis. Briefly: Antimycobacterial activity against Mycobacterium tuberculosis H37Ra lux infected in mouse J774A.1 cells assessed as reduction in intracellular mycobacterial replication at 1.5 uM incubated for 24 to 72 hrs by luminometric assay relative to control. The format is functional. A digest of the protocol:
(§3)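 J774A.1 cells were infected at MOI 10 for 2 h at 37°C. Extracellular bacteria were killed with 100 µg/mL gentamicin for 1 h, then cells were washed and treated. At 24, 48 and 72 h, cells were lysed with 1% Triton X-100 and n-decanal was added to the lysate. Luminescence (RLU) reported as mean of triplicates ± SD.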

Data set [4] is described as follows: Genotoxicity in Salmonella typhimurium TA104 harboring with pr1 assessed as S/N ratio at 1 to 100 uM measured for 4 hrs with 5 mins interval in presence of rat liver S9 fraction by luminescence based assay. The format is toxicity, subcellular. To be noted: salmonella enterica subsp. enterica serovar typhimurium, s9, 4 h. The procedure, abridged: (§4)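 VITOTOX test. Genox (recN2-4) and Cytox (pr1) S. typhimurium TA104 strains were diluted 250-fold and grown in 869 medium for 16 h at 36°C with shaking, then diluted 10-fold and grown 1 h more. Compounds tested at 1, 10 and 100 µM, with or without rat liver S9-mix. Luminescence read for 4 h at 5-min intervals. S/N thresholds: Genox >1.5 genotoxic; Cytox <0.8 toxic, >1.5 luminescence artefact.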

Another data set relates to Escherichia coli. Briefly: Antibacterial activity against Escherichia coli ATCC 8739 incubated for 24 hrs by resazurin dye based fluorimetric assay. The format is functional, organism-based. As to conditions: ATCC 8739, ATCC 8739, 24 h. A digest of the protocol:
as §1

The test system of data set [5] is CYP450. Put plainly: Microsomal stability in mouse liver microsomes assessed as CYP450-mediated metabolism by measuring compound remaining at 5 uM and measured for 30 mins in presence of NADPH by UPLC-MS/MS analysis (reference value: 100%). To be noted: read-out: Stability. The format is ADME. A digest of the protocol:
as §2

Data set [6] can be described thus: Antimycobacterial activity against Mycobacterium avium subsp. avium ATCC 25291 by resazurin dye based fluorimetric assay. The format is functional. The procedure, abridged:
(§5)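 Resazurin microtiter method as for the bacterial panel. Mycobacteria grown in 7H9 with 10% OADC and 0.5% glycerol; for BCG, 0.05% Tween 80 replaced the glycerol. Cultures were sonicated and needle-passed to single cells. Incubation at 37°C, or 32°C for M. marinum. Fluorescence read at ex 550/em 590 nm; mean of triplicates.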

A further data set deals with Pseudomonas aeruginosa. Briefly: Antibacterial activity against Pseudomonas aeruginosa ATCC 9027 incubated for 24 hrs by resazurin dye based fluorimetric assay. It counts as functional, organism-based. To be noted: ATCC 9027, 24 h. The procedure, abridged: as §1
Another data set has as its system Streptococcus pneumoniae. Briefly: Antibacterial activity against Streptococcus pneumoniae ATCC BAA-334 incubated for 24 hrs by resazurin dye based fluorimetric assay. The format is functional, organism-based. To be noted: ATCC BAA-334, 24 h. A digest of the protocol: as §1
For another data set, the system named is Mycobacterium marinum. Briefly: Antimycobacterial activity against Mycobacterium marinum NCTC 2275 by resazurin dye based fluorimetric assay. The format is functional, organism-based. A digest of the protocol: as §5
Data set [7] deals with CYP450. Briefly: Microsomal stability in mouse liver microsomes assessed as CYP450-mediated metabolism by measuring compound remaining at 5 uM and measured for 60 mins in presence of NADPH by UPLC-MS/MS analysis (reference value: 100%). The format is ADME. As to conditions: read-out: Stability. The procedure, abridged:
as §2

For data set [8], the system named is Mycobacterium tuberculosis. Briefly: Antimycobacterial activity against Mycobacterium tuberculosis H37Ra lux infected in mouse J774A.1 cells assessed as reduction in intracellular mycobacterial replication at 10.0 uM incubated for 24 to 72 hrs by luminometric assay relative to control. It counts as functional. A digest of the protocol:
as §3

Data set [9] has as its system Mycobacterium tuberculosis. Put plainly: Antimycobacterial activity against Mycobacterium tuberculosis H37Ra lux infected in mouse J774A.1 cells assessed as reduction in intracellular mycobacterial replication at 5.0 uM incubated for 24 to 72 hrs by luminometric assay relative to control. The format is functional. The procedure, abridged:
as §3

Data set [10] has as its system CYP450. Briefly: Microsomal stability in mouse liver microsomes assessed as CYP450-mediated metabolism by measuring compound remaining at 5 uM and measured for 15 mins in presence of NADPH by UPLC-MS/MS analysis (reference value: 100%). It counts as ADME. To be noted: read-out: Stability. A digest of the protocol: as §2
Data set [11] is described as follows: Genotoxicity in Salmonella typhimurium TA104 harboring with RecN2-4 assessed as S/N ratio at 1 to 100 uM measured for 4 hrs with 5 mins interval by luminescence based assay. As to conditions: salmonella enterica subsp. enterica serovar typhimurium. It counts as toxicity. A digest of the protocol:
as §4

Data set [12] relates to Mycobacterium tuberculosis. Put plainly: Antimycobacterial activity against Mycobacterium tuberculosis H37Ra lux incubated for 7 days by luminometric assay. The format is functional, organism-based. To be noted: 168 h. The procedure, abridged:
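Twofold serial dilutions in 7H9/OADC/glycerol, in triplicate, inoculated with a suspension of 10.000 RLU per mL. After 7 days, n-decanal (1% v/v in ethanol) was added and luminescence read. IC50 and MIC (90% growth reduction) were derived from the mean of triplicates.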

The subject of the next data set is Staphylococcus aureus. Put plainly: Antibacterial activity against Staphylococcus aureus ATCC 6538 incubated for 24 hrs by resazurin dye based fluorimetric assay. It counts as functional, organism-based. To be noted: ATCC 6538, 24 h. A digest of the protocol:
as §1

Data set [13] addresses T1, UGT. Put plainly: Microsomal stability in human liver microsomes assessed as UGT-mediated metabolism by measuring compound remaining at 5 uM and measured for 60 mins in presence of UDPGA by UPLC-MS/MS analysis (reference value: 100%). To be noted: read-out: Stability. The format is ADME. A digest of the protocol:
as §2

Data set [14] is described as follows: Genotoxicity in Salmonella typhimurium TA104 harboring with RecN2-4 assessed as S/N ratio at 1 to 100 uM measured for 4 hrs with 5 mins interval in presence of rat liver S9 fraction by luminescence based assay. The format is toxicity, subcellular. As to conditions: salmonella enterica subsp. enterica serovar typhimurium, s9, 4 h. A digest of the protocol: as §4

For the molecule `O=C1C2=C(C(=O)c3c1cnc1c(F)cccc31)C1CCC2C1` (configuration not stated), the 50% inhibitory concentration (IC50) in [1] is 1 to 2 µM; in the data set with Enterococcus faecium, greater than 64 µM; with Escherichia coli, greater than 64 µM; in [6] it was 0.1 µM; with Pseudomonas aeruginosa, greater than 64 µM; with Streptococcus pneumoniae, 32 to 64 µM. The half-inhibitory concentration (IC50) in the data set on Mycobacterium marinum is 3.3 µM; in data set [12], 1.54 µM; in the data set on Staphylococcus aureus it was greater than 32 µM. Besides, the figures for the remaining at 0.5 h, 5 µM on UGT [2] and in the data set on CYP450 [5] were 71% and 100%, respectively. Further, the outcome in data set [3], in [8] and in data set [9] was inactive. In addition, the figures for the Ratio result in data set [4], in data set [11] and in data set [14] were “>= 0.8”, “<= 1.5” and “<= 1.5”, respectively. Besides, the remaining at 1 h, 5 µM was 100% in the data set with CYP450 [7] and 65% at UGT [13]. Moreover, in the data set on CYP450 [10], the remaining at 0.25 h, 5 µM turned out to be 100%. This molecule came in with an MIC90 in [12] of 4.43 µM (≈ 1.3 µg/mL).
For the molecule `O=C1C2=C(C(=O)c3c1cnc1ccccc31)C1CCC2C1` (configuration not stated), the half-inhibitory concentration (IC50) was 1 to 2 µM in [1]; 32 to 64 µM in the data set with Enterococcus faecium; greater than 64 µM with Escherichia coli; 0.12 µM in data set [6]; greater than 64 µM with Pseudomonas aeruginosa; 32 to 64 µM with Streptococcus pneumoniae. The concentration for half-maximal inhibition (IC50) is 7.73 µM in the data set on Mycobacterium marinum, 1.28 µM in data set [12] and 32 to 64 µM in the data set on Staphylococcus aureus. Also, the remaining at 0.5 h, 5 µM at UGT [2] amounted to 76%; in the data set with CYP450 [5], 100%. Besides, the Activity amounted to 20.68% in [3], 84.14% in data set [8] and 58.94% in data set [9]. The Ratio result in data set [4] is on record as “>= 0.8”; in [11] it was “<= 1.5”; in [14] it was “<= 1.5”. In addition, the remaining at 1 h, 5 µM in the data set with CYP450 [7] stood at 94%; on UGT [13], 68%. For the same molecule, the remaining at 0.25 h, 5 µM in the data set on CYP450 [10] was determined as 100%. Moreover, the MIC90 in [12] was 6.33 µM (≈ 1.74 µg/mL).
